Values belong to the compound of their own block, whether it stands above or below them.
Legend:
LLC-PK1 [1] = test: Permeability from apical to basolateral side of pig LLC-PK1 cells over expressing human MDR1; type: ADME, cell-based, Sus scrofa
Method in brief: (§1)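 P-gp-transfected LLC-PK1 monolayers received [14C]oseltamivir (0.1–10 mM) plus Lucifer yellow on the apical or basolateral donor side, with or without 1 µM elacridar. Incubation was at 37°C under 5% CO2. The acceptor side was sampled at 0.5–3 h and counted by scintillation. Pe was taken from the 3 h point, without correction for marker flux. Three inserts were used per condition and averaged.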

LLC-PK1 [2] = test: Permeability from basolateral to apical side of pig LLC-PK1 cells over expressing human MDR1; type: ADME, cell-based, Sus scrofa; method in brief: as §1
[3] = Prodrug conversion assessed as oseltamivir carboxylate level in presence of Sf9 cell culture supernatant expressing human recombinant HCE1 after 30 mins; type: ADME; settings: sf9, 0.5 h
Method in brief: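 Culture supernatants from baculovirus-infected Sf9 cells (day 5–7; 1.0 mg/ml protein) were incubated in triplicate with 10 µM 14C-oseltamivir in 100 mM Tris-HCl at 37°C for 30 min. Reactions were quenched with TCA-acetonitrile, then analyzed by HPLC with fraction scintillation counting. Conversion was calculated as OC radioactivity over total radioactivity, corrected for no-enzyme hydrolysis. Wild-type virus and liver S9 served as controls.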

[4] = Prodrug conversion in commercial brain S9 fractions assessed as paranitrophenol generation rate assessed per mg of protein per min; type: ADME
[5] = Prodrug conversion in 7 days old male rat brain S9 fractions assessed as oseltamivir carboxylate generation rate assessed per mg of protein per min; type: ADME, tissue-based
Method in brief: (§2)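 S9 from brain or liver (rat S9 made by homogenizing tissue in ~4 ml Tris-sucrose buffer per g, supernatant after 9,000 × g at 10°C; pooled human brain and liver S9 also used), protein by bicinchoninic acid assay. Oseltamivir: triplicate, 10 μM 14C-oseltamivir final, 1.0 mg S9 protein, 100 mM Tris-HCl pH 7.4, 30 min at 37°C, quenched with TCA-acetonitrile.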

[6] = Prodrug conversion in 7 days old female rat brain S9 fractions assessed as oseltamivir carboxylate generation rate assessed per mg of protein per min; type: ADME, tissue-based; method in brief: as §2
[7] = Prodrug conversion in 42 days old male rat brain S9 fractions assessed as oseltamivir carboxylate generation rate assessed per mg of protein per min; type: ADME, tissue-based
Method in brief: (§3)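 Rat brain or liver S9 (9,000 × g supernatant; 1.0 mg protein) was incubated in triplicate with 10 µM 14C-oseltamivir (final) in 100 mM Tris-HCl pH 7.4 for 30 min at 37°C. Reactions were quenched with TCA-acetonitrile, and the fraction converted to OC was measured by radioflow HPLC with fractionation. Rate was calculated as (pmol/ml substrate × fraction hydrolyzed)/(mg protein/ml × time), minus the no-protein background.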

[8] = Prodrug conversion in 7 days old female rat liver S9 fractions assessed as oseltamivir carboxylate generation rate assessed per mg of protein per min; type: ADME, subcellular, S9 fraction; method in brief: as §2
[9] = Prodrug conversion in 42 days old male rat liver S9 fractions assessed as oseltamivir carboxylate generation rate assessed per mg of protein per min; type: ADME, subcellular, S9 fraction; method in brief: as §3
[10] = Prodrug conversion in commercial liver S9 fractions assessed as oseltamivir carboxylate generation rate assessed per mg of protein per min; type: ADME, subcellular, S9 fraction; method in brief: as §2
[11] = Prodrug conversion in 42 days old female rat brain S9 fractions assessed as conversion of oseltamivir to oseltamivir carboxylate; type: ADME, tissue-based; method in brief: as §3
[12] = Prodrug conversion in human liver S9 fractions assessed as conversion of oseltamivir to oseltamivir carboxylate; type: ADME, subcellular, S9 fraction; method in brief: as §2
[13] = Prodrug conversion in 7 days old female rat brain S9 fractions assessed as paranitrophenol generation rate assessed per mg of protein per min; type: ADME, tissue-based
[14] = Volume of distribution at steady state in Sprague-Dawley rat at 30 mg/kg, iv; type: ADME, organism-based; parameters: dose 30 mg/kg, route intravenous; settings: in vivo, read-out: Vdss
Method in brief: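 Nonfasted adult Sprague-Dawley rats received a single 30 mg/kg i.v. bolus in 0.9% NaCl (pH 4.0), injected slowly into the tail vein over 20–30 s. Plasma was sampled by cardiac puncture under isoflurane at 5 min and 0.25, 0.5, 1, 2, 4 and 8 h, with 4–5 rats per time point. Samples were assayed by LC-MS/MS. Vss was estimated by noncompartmental analysis of pooled composite data.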

[15] = AUC ratio in cerebrospinal fluid to plasma in Sprague-Dawley rat at 30 mg/kg, iv; type: ADME, organism-based; parameters: dose 30 mg/kg, route intravenous; settings: cerebrospinal fluid and plasma, read-out: Ratio AUC
Method in brief: (§4)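 Nonfasted adult rats received 30 mg/kg in aqueous 0.9% NaCl (pH 4.0) by slow tail-vein injection over 20–30 s. Groups were sampled at 5 min and 0.25, 0.5, 1, 2, 4 and 8 h, with 4–5 rats per time point, under terminal isoflurane. Blood was taken by heart puncture and CSF from the cisterna magna. Brains were homogenized either unperfused or after transcardial saline perfusion. Samples were assayed by LC-MS/MS, and pooled composite data were analyzed noncompartmentally.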

[16] = AUC (0 to infinity) ratio in brain to plasma in perfused Sprague-Dawley rat at 30 mg/kg, iv; type: ADME, organism-based; parameters: dose 30 mg/kg, route intravenous; settings: brain and plasma, read-out: Ratio AUC; method in brief: as §4
MDR1 (P-gp, ABCB1) = MDR1 (P-gp, ABCB1) (Homo sapiens, UniProt P08183); test: Activity of human MDR1-mediated permeability from apical to basolateral side in pig LLC-PK1 cells in presence of P-gp inhibitor elacridar; type: cell-based; settings: LLC-PK1, with elacridar (concentration not stated), read-out: permeability; method in brief: as §1
[17] = Ratio of drug level in brain to plasma in non-perfused Sprague-Dawley rat at 30 mg/kg, iv; type: ADME, organism-based; parameters: dose 30 mg/kg, route intravenous; settings: brain and plasma, read-out: BPR
Method in brief: (§5)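 Nonfasted Sprague-Dawley rats given 30 mg/kg i.v. in 0.9% NaCl pH 4.0 by tail vein over 20–30 s. Terminal sampling under isoflurane at 5 min, 0.25, 0.5, 1, 2, 4 and 8 h (4–5 rats/time): plasma, CSF, and brain homogenate, with or without saline perfusion. LC-MS/MS. t1/2, Vss and ratios from noncompartmental analysis of pooled composite concentrations.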

Cerebrospinal fluid [18] = test: Cmax in non-perfused Sprague-Dawley rat cerebrospinal fluid assessed as active metabolite oseltamivir carboxylate level at 30 mg/kg, iv; type: ADME, organism-based; parameters: dose 30 mg/kg, route intravenous; settings: in vivo, BLD = below limit of detection; method in brief: as §4
Brain [19] = test: Cmax in non-perfused Sprague-Dawley rat brain assessed as active metabolite oseltamivir carboxylate level at 30 mg/kg, iv; type: ADME, organism-based; parameters: dose 30 mg/kg, route intravenous; settings: in vivo; method in brief: as §4
Plasma [20] = test: Cmax in perfused Sprague-Dawley rat plasma assessed as active metabolite oseltamivir carboxylate level at 30 mg/kg, iv; type: ADME, organism-based; parameters: dose 30 mg/kg, route intravenous; settings: in vivo; method in brief: as §4
Cerebrospinal fluid [21] = test: Cmax in perfused Sprague-Dawley rat cerebrospinal fluid assessed as active metabolite oseltamivir carboxylate level at 30 mg/kg, iv; type: ADME, organism-based; parameters: dose 30 mg/kg, route intravenous; settings: in vivo, BLD = below limit of detection; method in brief: as §4
Plasma [22] = test: Terminal half life in non-perfused Sprague-Dawley rat plasma assessed as active metabolite oseltamivir carboxylate level at 30 mg/kg, iv; type: ADME, organism-based; parameters: dose 30 mg/kg, route intravenous; settings: in vivo; method in brief: as §5
Brain [23] = test: Terminal half life in non-perfused Sprague-Dawley rat brain assessed as active metabolite oseltamivir carboxylate level at 30 mg/kg, iv; type: ADME, organism-based; parameters: dose 30 mg/kg, route intravenous; settings: in vivo; method in brief: as §5
[24] = Cmax ratio in brain to plasma in perfused Sprague-Dawley rat at 30 mg/kg, iv; type: ADME, organism-based; parameters: dose 30 mg/kg, route intravenous; settings: brain and plasma; method in brief: as §4
Rattus norvegicus = test: Volume of distribution at steady state in Sprague-Dawley rat assessed as active metabolite oseltamivir carboxylate level at 30 mg/kg, iv; type: ADME, organism-based; parameters: dose 30 mg/kg, route intravenous; settings: in vivo; method in brief: as §5
Plasma [25] = test: AUC (0 to 8 hrs) after iv dose in perfused Sprague-Dawley rat plasma assessed as active metabolite oseltamivir carboxylate level at 30 mg/kg; settings: in vivo
Brain [26] = test: AUC (0 to 8 hrs) after iv dose in non-perfused Sprague-Dawley rat brain assessed as active metabolite oseltamivir carboxylate level at 30 mg/kg; settings: in vivo

MDR1 (P-gp, ABCB1), sequence (P08183 whole entry, the tested form may be a part): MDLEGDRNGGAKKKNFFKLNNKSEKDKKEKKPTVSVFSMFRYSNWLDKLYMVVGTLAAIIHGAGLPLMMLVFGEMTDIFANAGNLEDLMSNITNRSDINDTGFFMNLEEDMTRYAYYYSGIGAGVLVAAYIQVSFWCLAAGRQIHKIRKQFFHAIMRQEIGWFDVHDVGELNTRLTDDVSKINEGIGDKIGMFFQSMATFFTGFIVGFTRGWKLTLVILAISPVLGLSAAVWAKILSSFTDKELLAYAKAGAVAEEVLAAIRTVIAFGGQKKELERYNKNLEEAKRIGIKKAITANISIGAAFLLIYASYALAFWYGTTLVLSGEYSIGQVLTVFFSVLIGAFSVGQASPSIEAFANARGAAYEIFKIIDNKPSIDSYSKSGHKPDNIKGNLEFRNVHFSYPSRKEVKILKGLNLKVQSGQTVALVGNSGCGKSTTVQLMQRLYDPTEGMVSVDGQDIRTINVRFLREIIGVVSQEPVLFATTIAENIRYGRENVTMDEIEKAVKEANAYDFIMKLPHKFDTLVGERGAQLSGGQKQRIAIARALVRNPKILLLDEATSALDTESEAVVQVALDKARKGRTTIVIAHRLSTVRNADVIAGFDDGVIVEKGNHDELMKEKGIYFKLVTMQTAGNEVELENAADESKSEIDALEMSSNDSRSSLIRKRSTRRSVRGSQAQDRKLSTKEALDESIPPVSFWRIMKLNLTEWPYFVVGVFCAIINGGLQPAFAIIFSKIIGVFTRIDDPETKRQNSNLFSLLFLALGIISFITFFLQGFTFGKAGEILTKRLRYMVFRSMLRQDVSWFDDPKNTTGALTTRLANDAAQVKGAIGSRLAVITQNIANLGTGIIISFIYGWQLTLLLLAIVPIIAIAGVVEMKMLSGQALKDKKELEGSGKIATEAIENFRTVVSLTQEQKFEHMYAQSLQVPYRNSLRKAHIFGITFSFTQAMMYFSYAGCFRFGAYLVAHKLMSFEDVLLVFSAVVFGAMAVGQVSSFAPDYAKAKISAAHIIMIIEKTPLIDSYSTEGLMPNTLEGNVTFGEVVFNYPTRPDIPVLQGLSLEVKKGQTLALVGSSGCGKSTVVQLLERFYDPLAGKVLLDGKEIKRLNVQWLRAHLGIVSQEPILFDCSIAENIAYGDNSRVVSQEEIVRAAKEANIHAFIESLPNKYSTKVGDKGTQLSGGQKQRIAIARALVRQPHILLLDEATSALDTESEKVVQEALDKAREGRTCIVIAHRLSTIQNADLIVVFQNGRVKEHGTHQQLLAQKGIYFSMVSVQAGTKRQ

Papp (LLC-PK1 [1]): 10.1 nm/s
Papp (LLC-PK1 [2]): 10.1 nm/s
Activity [3]: Active
Activity [4]: 49 nmol
Activity [5]: < 0.2 pmol/s
Activity [6]: < 0.2 pmol/s
Activity [7]: 0.52 pmol/s
Activity [8]: 0.34 pmol/s
Activity [9]: 2.11 pmol/s
Activity [10]: 126 pmol/s
Activity [11]: 0.18%
Activity [12]: 3.57%
Activity [13]: 92 nmol
Vd [14]: 3 L/kg
Kp [15]: 0.09
Kp [16]: 0.21
Papp A→B (MDR1 (P-gp, ABCB1)): 38.9 nm/s
SMILES: CCOC(=O)C1=C[C@@H](OC(CC)CC)[C@H](NC(C)=O)[C@@H](N)C1 [OSELTAMIVIR]

Kp [17]: 0.02
Cmax (Cerebrospinal fluid [18]): BLD
Cmax (Brain [19]): 164 ng/g
Cmax (Plasma [20]): 6.3 µg/mL
Cmax (Cerebrospinal fluid [21]): BLD
beta t1/2 (Plasma [22]): 1.69 h
beta t1/2 (Brain [23]): 0.508 h
Kp [24]: 0.01
Vdss (Rattus norvegicus): 0.8 L/kg
AUC (Plasma [25]): 12800
AUC (Brain [26]): 145
SMILES: CCC(CC)O[C@@H]1C=C(C(=O)O)C[C@H](N)[C@H]1NC(C)=O [OSELTAMIVIR CARBOXYLATE]
